Several values for one entry are separate records, joined by “and”; a condition that tells them apart may be missing. Identical values can stand only once.
Test system: U2OS
Assay: Multiplex assay against U2OS
Format: toxicity, cell-based
Conditions: human
In short: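 On a CQ1 microscope at 37°C and 5% CO2, live cells were imaged after compound addition. They had been stained at seeding with Hoechst33342, BioTracker Green Microtubule Cytoskeleton Dye, MitoTracker Red and Annexin V Alexa Fluor 680. CellPathfinder machine-learning gating assigned cells to Hoechst high-intensity objects or normal cells, normal cells to healthy, pyknosed or fragmented nuclei, and pyknosed cells to mitotic or apoptotic. Tubulin, mitochondrial-mass and membrane-permeability phenotypes are per cents of healthy-nucleus cells.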

[1] = 12 h, 1 µM, compound concentration 1 uM
[2] = 12 h, 10 µM, compound concentration 10 uM
[3] = 24 h, 1 µM, compound concentration 1 uM
[4] = 24 h, 10 µM, compound concentration 10 uM
[5] = 48 h, 1 µM, compound concentration 1 uM
[6] = 48 h, 10 µM, compound concentration 10 uM

COc1ccccc1N1CCN(C[C@@H](C(=O)NC(C)(C)C)c2ccccc2)CC1.Cl.Cl
Population Apoptotic (%) [1]: 73% and 66%
Population Fragmented Nuclei (%) [1]: 29% and 14%
Population Healthy Nuclei (%) [1]: 65% and 80%
Population Hoechst High Intensity Objects (%) [1]: 2% and 1%
Population Membrane Permeable-Phenotype (%) [1]: 5% and 7%
Population Mitochondria Different-Phenotype (%) [1]: 3% and 2%
Population Mitotic Cells (%) [1]: 26% and 33%
Population Normal (%) [1]: 97% and 98%
Population Pyknosed Nuclei (%) [1]: 5%
Population Tubulin-Different-Phenotype (%) [1]: 1% and 3%
Total Cell Count [1]: 281 and 114
Population Apoptotic (%) [2]: 46% and 50%
Population Fragmented Nuclei (%) [2]: 35% and 17%
Population Healthy Nuclei (%) [2]: 49% and 66%
Population Hoechst High Intensity Objects (%) [2]: 3% and 0%
Population Membrane Permeable-Phenotype (%) [2]: 41% and 49%
Population Mitochondria Different-Phenotype (%) [2]: 41% and 56%
Population Mitotic Cells (%) [2]: 53% and 50%
Population Normal (%) [2]: 96% and 99%
Population Pyknosed Nuclei (%) [2]: 14% and 15%
Population Tubulin-Different-Phenotype (%) [2]: 41% and 64%
Total Cell Count [2]: 226 and 102
Population Apoptotic (%) [3]: 68% and 80%
Population Fragmented Nuclei (%) [3]: 29% and 16%
Population Healthy Nuclei (%) [3]: 62% and 75%
Population Hoechst High Intensity Objects (%) [3]: 3%
Population Membrane Permeable-Phenotype (%) [3]: 7% and 5%
Population Mitochondria Different-Phenotype (%) [3]: 1% and 6%
Population Mitotic Cells (%) [3]: 32% and 20%
Population Normal (%) [3]: 96%
Population Pyknosed Nuclei (%) [3]: 8%
Population Tubulin-Different-Phenotype (%) [3]: 3% and 2%
Total Cell Count [3]: 320 and 129
Population Apoptotic (%) [4]: 61% and 70%
Population Fragmented Nuclei (%) [4]: 38% and 20%
Population Healthy Nuclei (%) [4]: 42% and 63%
Population Hoechst High Intensity Objects (%) [4]: 5%
Population Membrane Permeable-Phenotype (%) [4]: 20% and 39%
Population Mitochondria Different-Phenotype (%) [4]: 33% and 61%
Population Mitotic Cells (%) [4]: 38% and 29%
Population Normal (%) [4]: 94%
Population Pyknosed Nuclei (%) [4]: 18% and 15%
Population Tubulin-Different-Phenotype (%) [4]: 25% and 52%
Total Cell Count [4]: 235 and 113
Population Apoptotic (%) [5]: 78% and 83%
Population Fragmented Nuclei (%) [5]: 21% and 16%
Population Healthy Nuclei (%) [5]: 66% and 72%
Population Hoechst High Intensity Objects (%) [5]: 2% and 4%
Population Membrane Permeable-Phenotype (%) [5]: 5% and 7%
Population Mitochondria Different-Phenotype (%) [5]: 1% and 2%
Population Mitotic Cells (%) [5]: 22% and 16%
Population Normal (%) [5]: 97% and 95%
Population Pyknosed Nuclei (%) [5]: 11%
Population Tubulin-Different-Phenotype (%) [5]: 1% and 4%
Total Cell Count [5]: 452 and 162
Population Apoptotic (%) [6]: 58% and 96%
Population Fragmented Nuclei (%) [6]: 33% and 18%
Population Healthy Nuclei (%) [6]: 44% and 58%
Population Hoechst High Intensity Objects (%) [6]: 4% and 8%
Population Membrane Permeable-Phenotype (%) [6]: 28% and 43%
Population Mitochondria Different-Phenotype (%) [6]: 30% and 29%
Population Normal (%) [6]: 95% and 91%
Population Pyknosed Nuclei (%) [6]: 21% and 22%
Population Tubulin-Different-Phenotype (%) [6]: 21% and 35%
Total Cell Count [6]: 271 and 121

CCCC(CCC)C(=O)O [VALPROIC ACID]
Population Apoptotic (%) [1]: 72% and 66%
Population Fragmented Nuclei (%) [1]: 28% and 14%
Population Healthy Nuclei (%) [1]: 63% and 77%
Population Hoechst High Intensity Objects (%) [1]: 6% and 2%
Population Membrane Permeable-Phenotype (%) [1]: 9% and 8%
Population Mitochondria Different-Phenotype (%) [1]: 7% and 3%
Population Mitotic Cells (%) [1]: 27% and 33%
Population Normal (%) [1]: 93% and 97%
Population Pyknosed Nuclei (%) [1]: 8%
Population Tubulin-Different-Phenotype (%) [1]: 8% and 6%
Population Apoptotic (%) [2]: 77% and 85%
Population Fragmented Nuclei (%) [2]: 30% and 21%
Population Healthy Nuclei (%) [2]: 66% and 70%
Population Hoechst High Intensity Objects (%) [2]: 4% and 0%
Population Membrane Permeable-Phenotype (%) [2]: 6% and 4%
Population Mitochondria Different-Phenotype (%) [2]: 3% and 4%
Population Mitotic Cells (%) [2]: 22% and 14%
Population Normal (%) [2]: 95% and 100%
Population Pyknosed Nuclei (%) [2]: 3% and 7%
Population Tubulin-Different-Phenotype (%) [2]: 4%
Population Apoptotic (%) [3]: 84% and 100%
Population Fragmented Nuclei (%) [3]: 24% and 17%
Population Healthy Nuclei (%) [3]: 66% and 74%
Population Hoechst High Intensity Objects (%) [3]: 6% and 3%
Population Membrane Permeable-Phenotype (%) [3]: 9%
Population Mitochondria Different-Phenotype (%) [3]: 6% and 2%
Population Mitotic Cells (%) [3]: 16% and 0%
Population Normal (%) [3]: 93% and 96%
Population Pyknosed Nuclei (%) [3]: 8%
Population Tubulin-Different-Phenotype (%) [3]: 9% and 7%
Population Apoptotic (%) [4]: 83% and 100%
Population Fragmented Nuclei (%) [4]: 25% and 17%
Population Healthy Nuclei (%) [4]: 71% and 78%
Population Hoechst High Intensity Objects (%) [4]: 2% and 0%
Population Membrane Permeable-Phenotype (%) [4]: 4% and 8%
Population Mitochondria Different-Phenotype (%) [4]: 3% and 4%
Population Mitotic Cells (%) [4]: 16% and 0%
Population Normal (%) [4]: 97% and 100%
Population Pyknosed Nuclei (%) [4]: 3% and 4%
Population Tubulin-Different-Phenotype (%) [4]: 3% and 5%
Population Apoptotic (%) [5]: 76% and 91%
Population Fragmented Nuclei (%) [5]: 20% and 16%
Population Healthy Nuclei (%) [5]: 69% and 72%
Population Hoechst High Intensity Objects (%) [5]: 3%
Population Membrane Permeable-Phenotype (%) [5]: 7% and 8%
Population Mitochondria Different-Phenotype (%) [5]: 5%
Population Mitotic Cells (%) [5]: 23% and 8%
Population Normal (%) [5]: 96%
Population Pyknosed Nuclei (%) [5]: 9% and 11%
Population Tubulin-Different-Phenotype (%) [5]: 5% and 6%
Population Apoptotic (%) [6]: 91% and 93%
Population Fragmented Nuclei (%) [6]: 20%
Population Healthy Nuclei (%) [6]: 71%
Population Hoechst High Intensity Objects (%) [6]: 2% and 1%
Population Membrane Permeable-Phenotype (%) [6]: 3% and 9%
Population Mitochondria Different-Phenotype (%) [6]: 2%
Population Mitotic Cells (%) [6]: 8% and 6%
Population Normal (%) [6]: 97% and 98%
Population Pyknosed Nuclei (%) [6]: 7%
Population Tubulin-Different-Phenotype (%) [6]: 1% and 4%

Reference: ChEMBL document CHEMBL5724801, “EUbOPEN Chemogenomics Library - Multiplex” (2024)
